Holding throughout (type): protein-complex assay
The target in experiment [1] is T1, Protein farnesyltransferase (Homo sapiens, UniProt P49354+P49356). Nature of the experiment: Inhibition of Farnesyltransferase.
In experiment [2] the target is T1, Protein farnesyltransferase. As to the kind of experiment: Inhibitory activity against recombinant human farnesyltransferase.
For experiment [3] the target is unchanged. As to the kind of experiment: Inhibitory activity against farnesyltransferase (FPT) (20 ug/mL). The method, boiled down: (§1)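 Primary scintillation proximity assay (SPA) following the kit protocol, with a biotinylated substrate peptide bearing the K-Ras carboxy-terminal sequence.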
Experiment [4] has as its target Geranylgeranyl transferase type I (Homo sapiens, UniProt P49354+P53609). As to the kind of experiment: Inhibitory activity against Geranylgeranyl transferase type I.
Experiment [5] has as its target Protein farnesyl/geranylgeranyl transferase (Homo sapiens) (UniProt P49354+P49356+P53609). As to the kind of experiment: Selectivity was expressed as the ratio of the Geranylgeranyl transferase type I to FPT inhibitory activities (IC50).
Experiment [6] addresses T1, Protein farnesyltransferase. Nature of the experiment: Inhibition of Farnesyltransferase (FPT) in FPT Ras/TCA assay. Put shortly: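 Secondary FPT assay measuring transfer of [³H]farnesyl from [³H]farnesyl pyrophosphate to His₆-H-Ras-CVLS. Labelled protein was collected by TCA precipitation. IC50 values were obtained from this Ras/TCA format.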
For experiment [7] the target is unchanged. As to the kind of experiment: Inhibition of farnesyltransferase (FTP) at 20 ug/mL. The method, boiled down:
as §1

pIC50: −log10 of the molar value.

Drawing on ChEMBL document CHEMBL1130261, “Identification of novel farnesyl protein transferase inhibitors using three-dimensional database searching methods” (J Med Chem, 1997), this text covers IC50, inhibition and Selectivity ratio for 15 molecules.

As to `Clc1ccc(COC2c3c(Cl)cccc3SC2Cn2ccnc2)cc1` (stereo not given), the results for the pIC50 in experiment [1] and in experiment [2] were 4.80 and 5.89, respectively. This molecule registered an inhibition in experiment [3] of 95%.
As to `Clc1ccc2c(c1)S[C@H](Cn1ccnc1)[C@@H]2OCc1ccc(Cl)s1`, the pIC50 was 5.30 in experiment [4] and 5.70 in experiment [2]. Further, the Selectivity ratio in experiment [5] was 2.5. This molecule yielded an inhibition in experiment [3] of 88%.
Take `Fc1ccc2c(c1)[C@@H](OCc1ccc(Cl)c(Cl)c1)[C@@H](Cn1ccnc1)S2`: the pIC50 in experiment [4] was 5.01; in experiment [2] it was 6.15. For the same molecule, the Selectivity ratio in experiment [5] came out at 14. The inhibition in experiment [3] came to 96%.
In the same order, the values of `Clc1ccc(COC2c3c(Cl)cc(Cl)cc3SC2Cn2ccnc2)cc1` (stereo not given) are 4.73, 5.85, 13.4 and 83%.
For `Fc1ccc2c(c1)[C@@H](OCc1ccsc1Cl)[C@@H](Cn1ccnc1)S2` the same measures were 4.47, 5.74, 18.9 and 95%.
In the same order, the values of `Clc1sccc1CO[C@@H]1c2ccc3ccccc3c2S[C@@H]1Cn1ccnc1` are 4.82, 5.82, 10 and 76%.
As to `Clc1ccc2c(c1)S[C@H](Cn1ccnc1)[C@@H]2OCc1c(Cl)sc2ccccc12`, the results for the pIC50 in experiment [4] and in experiment [2] were 4.42 and 5.70, respectively. Besides, the Selectivity ratio in experiment [5] worked out at 19. For the same molecule, in experiment [3], the inhibition was 68%.
In the same order, the values of `Fc1ccc2c(c1)[C@@H](OCc1ccc(Cl)cc1Cl)[C@@H](Cn1ccnc1)S2` are 4.74, 6.15, 26.1 and 91%.
For `Clc1cc2c(cc1Cl)C(OCc1ccsc1Cl)C(Cn1ccnc1)S2` (stereo not given) the same measures were 5.54, 5.85, 2.1 and 93%.
Turning to `Clc1ccc2c(c1)S[C@H](Cn1ccnc1)[C@@H]2OCc1cnc2cc3c(cc2c1Cl)OCO3`, the pIC50 is 5.85 in experiment [4], 5.60 in experiment [2] and 5.51 in experiment [6]. The Selectivity ratio in experiment [5] stood at 0.6. In experiment [3], the inhibition was 69%.
Turning to `Clc1cc(Cl)c2c(c1)[C@@H](OCc1ccsc1Cl)[C@@H](Cn1ccnc1)S2`, the pIC50 is 4.79 in experiment [4] and 5.80 in experiment [2]. Moreover, the Selectivity ratio in experiment [5] worked out at 10.1. In experiment [3], this molecule yielded an inhibition of 86%.
In the same order, the values of `Clc1cccc2c1[C@@H](OCc1ccsc1Cl)[C@@H](Cn1ccnc1)S2` are 4.44, 5.89, 28.1 and 89%.
For `Clc1sccc1CO[C@@H]1c2c(ccc3c2CCCC3)S[C@@H]1Cn1ccnc1` the same measures were 4.77, 6.70, 84 and 90%.
For `Clc1ccc(COC2c3cc(Cl)ccc3SC2Cn2ccnc2)c(Cl)c1` (stereo not given) the same measures were 6.15, 6.70, 3.5 and 99%.
In experiment [7], `Clc1ccc2c(c1)S[C@H](Cn1ccnc1)[C@@H]2OCc1cccnc1Cl` returned an inhibition of 95%. Moreover, the pIC50 in experiment [4] was 5.48; in experiment [2], 5.89. Besides, the Selectivity ratio in experiment [5] turned out to be 2.5.
